The campaign covered roughly 1,300 compounds. About 1,200 (92%) were called active. No rule for the calls is given here. The set was probably picked from earlier hits. A selection follows. Measured potencies and affinities stand elsewhere.
Experiment: E. coli ΔtolC antibacterial growth inhibition – strain BW25113 ΔtolC::kan, dose response (AID 617)
Details: OD615, at 100 µM (top of the series)
Procedure, shortened: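 Material: E. coli BW25113 ΔtolC::kan bacteria; input: inoculum from 1:1000-diluted 1.5 h subculture; medium: kanamycin-containing LB broth, 50 µg/mL; dosing: compounds in serially diluted dose-response series; incubation: 20 h exposure at 37 °C; measured by: absorbance at 615 nm; control set: chloramphenicol control, 30 µM final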

outcome, inactive:
O=C(COc1ccc(Cl)cc1)Nc1nc(-c2cccs2)cs1
COc1cc(C(=O)Nc2nc(-c3cccs3)cs2)cc(OC)c1OC
CC(C)n1c(C(=O)OCC(=O)NCc2ccc3c(c2)OCO3)cc2occc21
CCOC(=O)c1c(N)sc2c(OC)c(Br)ccc12
O=C(C1CCN(Cc2cc(Cl)ccc2O)CC1)N1CCN(Cc2ccccc2)CC1
CCCCCCn1c(CN2CCCC(C)C2)nc2c1c(=O)n(C)c(=O)n2C (stereo not drawn)
Cc1ccc(N(CC(=O)Nc2ccc3c(c2)OCCO3)S(=O)(=O)c2c(C)noc2C)cc1
COc1ccccc1N1CCN(C(=O)c2oc3cc(C)c(C)cc3c2C)CC1
COc1ccccc1N1CCN(C(=O)c2cc(-c3ccc(Br)cc3)on2)CC1
Cc1ccc(-c2noc(CCC(=O)N3CCN(c4cccc(C(F)(F)F)c4)CC3)n2)cc1
Cc1ccc(-c2nnn(CC(=O)N(Cc3cccs3)C(C(=O)NC(C)(C)C)c3ccco3)n2)o1 (stereo not drawn)
Cc1ccc(-c2noc(CN3CCN(c4ccccc4F)CC3)n2)cc1
C=C(C)COc1ccc(-c2[nH]ncc2-c2ccc(OC)c(OC)c2)c(O)c1
COc1ccc(-c2cnc(N)n2CC2CCCO2)cc1 (stereo not drawn)
COc1cc(OC)cc(-n2nnnc2SCC(=O)N2CCCc3ccccc32)c1
Cn1c(-c2ccc3c(c2)OCO3)cnc1N
CCCCCc1c(C)nc(Nc2ccccc2)[nH]c1=O
Cc1nn(-c2ccccc2)c2[nH]c(=O)c(CNCc3ccc4c(c3)OCO4)cc12
CCOC(=O)C1(N(CC)CC)Sc2cc(C)ccc2NC1=O (stereo not drawn)
Cc1cc(=O)oc2c1ccc1oc(/C(=N/O)c3ccccc3)c(C)c12
CN(C)Cc1nc2c(c(=O)[nH]1)C1(CCCCC1)Cc1ccccc1-2
Clc1ccc(Cn2ncc3c(N4CCCCC4)ncnc32)c(Cl)c1
COc1ccc(-c2csc(N(CC3CCCO3)C(=O)c3ccco3)n2)cc1 (stereo not drawn)
CN1/C(=C\C(=O)c2cccs2)Sc2ccccc21
CCOC(=O)c1ccc(NS(=O)(=O)c2ccc(SC)cc2)cc1
O=C(c1cc(C2CC2)on1)N1CCN(C(c2ccccc2)c2ccccc2)CC1
CC(C)n1c2ccccc2c2nc3ccccc3nc21
CCOC(=O)C1CCN(Cc2cn[nH]c2-c2ccc(C)cc2)CC1

— PubChem BioAssay AID617 (SRMLSC, 2007)
